What was measured:
[1] = molecular target: T1, Neuronal acetylcholine receptor; alpha4/beta2 (Homo sapiens, UniProt P17787+P43681); experiment: Displacement of [3H]epibatidine from human alpha4beta2 nAchR expressed in SH-EP1 cells at 5 uM; type: cell-based
Summary of the method: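 Percent inhibition of control [3H]-epibatidine binding to human α4β2 expressed in SH-EP1 cells, with test compound at 5 μM. Reported ± standard error, with replicate number per value.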

[2] = Displacement of [3H]methyllycaconitine from rat alpha7 nAchR in rat hippocampal membrane; type: cell membranes, Hippocampus
Summary of the method: (§1)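 α7 sites on rat hippocampal membranes, labelled with [3H]-methyllycaconitine. Inhibition of binding measured over a seven-point dose-response curve, with replicates averaged at each point. IC50 taken by least-squares non-linear regression against log concentration. Ki given ± standard error, with replicate number per value.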

[3] = (§2) Partial agonist activity at rat alpha7 nAchR by patch clamp assay; type: functional
[4] = species: Rattus norvegicus; experiment: as §2; type: functional
[5] = molecular target: T1, Neuronal acetylcholine receptor; alpha4/beta2; experiment: Displacement of [3H]epibatidine from human alpha4beta2 nAchR expressed in SH-EP1 cells; type: cell-based
Summary of the method: as §1, with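 “Human α4β2 heterologously expressed in SH-EP1 cells,” for “α7 sites on rat hippocampal membranes,”, “[3H]-epibatidine.” for “[3H]-methyllycaconitine.”, “reported” for “given”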

[6] = molecular target: Neuronal acetylcholine receptor; alpha3/beta4 (Homo sapiens) (UniProt P30926+P32297); experiment: Displacement of [3H]epibatidine from human alpha3beta4 nAchR expressed in SH-SY5Y cells at 5 uM; type: cell-based
Summary of the method: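 Radioligand displacement using [3H]-epibatidine on SH-SY5Y cell membranes (ganglion-type nicotinic receptors). Compounds tested at 5 μM; percent inhibition of control radioligand binding reported, with the number of replicates given for each result.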

T1 sequence (P17787 whole entry): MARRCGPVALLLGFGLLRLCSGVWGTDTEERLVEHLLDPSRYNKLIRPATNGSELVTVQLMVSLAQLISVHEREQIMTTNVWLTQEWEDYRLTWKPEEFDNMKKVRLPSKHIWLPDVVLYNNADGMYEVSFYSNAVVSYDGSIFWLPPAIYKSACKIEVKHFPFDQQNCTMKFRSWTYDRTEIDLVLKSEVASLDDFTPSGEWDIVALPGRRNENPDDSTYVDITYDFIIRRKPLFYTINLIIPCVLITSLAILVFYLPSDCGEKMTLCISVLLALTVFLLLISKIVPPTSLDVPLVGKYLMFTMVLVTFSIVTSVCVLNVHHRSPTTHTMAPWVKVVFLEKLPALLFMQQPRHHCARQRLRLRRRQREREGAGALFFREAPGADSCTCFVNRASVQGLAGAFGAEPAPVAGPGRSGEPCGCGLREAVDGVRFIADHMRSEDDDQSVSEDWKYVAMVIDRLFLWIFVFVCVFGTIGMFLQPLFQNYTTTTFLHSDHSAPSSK
T1 sequence (P43681 whole entry): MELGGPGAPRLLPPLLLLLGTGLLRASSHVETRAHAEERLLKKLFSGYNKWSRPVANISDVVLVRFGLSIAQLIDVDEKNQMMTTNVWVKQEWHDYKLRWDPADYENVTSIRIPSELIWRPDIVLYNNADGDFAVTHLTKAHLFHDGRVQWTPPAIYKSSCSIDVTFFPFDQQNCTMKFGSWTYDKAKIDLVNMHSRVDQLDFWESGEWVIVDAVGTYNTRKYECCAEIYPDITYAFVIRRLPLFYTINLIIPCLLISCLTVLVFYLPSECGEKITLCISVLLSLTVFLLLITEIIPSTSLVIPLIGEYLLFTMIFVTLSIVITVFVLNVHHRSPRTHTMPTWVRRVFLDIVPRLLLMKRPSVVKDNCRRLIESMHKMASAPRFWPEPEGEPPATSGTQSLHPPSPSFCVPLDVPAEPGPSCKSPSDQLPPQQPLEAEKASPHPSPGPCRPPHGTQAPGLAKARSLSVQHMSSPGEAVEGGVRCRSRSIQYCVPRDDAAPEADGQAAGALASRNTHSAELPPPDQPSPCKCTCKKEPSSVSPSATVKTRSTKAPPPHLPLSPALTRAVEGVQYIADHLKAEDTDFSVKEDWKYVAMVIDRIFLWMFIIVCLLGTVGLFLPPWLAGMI

SMILES | inhibition [1] [%] | Ki [2] [nM] | further results
O=C1CC(c2ccc(Br)s2)=NCC2(CN3CCC2CC3)N1 (stereo not given) | 62 | 77 | –
COc1ccc(C2=NCC3(CN4CCC3CC4)NC(=O)C2)cc1 (stereo not given) | 42 | 42 | –
O=C1CC(c2cccs2)=NCC2(CN3CCC2CC3)N1 (stereo not given) | 20 | 58 | –
Oc1c(C2=NC3(CN2)CN2CCC3CC2)oc2ccccc12 (stereo not given) | 32 | 7 | EC50 [3]: 600 nM; Emax [4]: 53%
O=C1CC(c2ccco2)=NCC2(CN3CCC2CC3)N1 (stereo not given) | 14 | 150 | –
Nc1c(C2=NC3(CN2)CN2CCC3CC2)oc2ccccc12 (stereo not given) | 9 | 120 | –
Oc1ccccc1C1=NC2(CN1)CN1CCC2CC1 (stereo not given) | 4 | 290 | –
COc1ccc(/C=C2\CCCN=C2c2cccnc2)c(OC)c1 [GTS-21] | – | 1300 | Ki [5]: 51 nM
OC1=CC(c2ccccc2)=NCC2(CN3CCC2CC3)N1 (stereo not given) | 15 | 140 | –
c1ccc2oc(C3=NC4(CN3)CN3CCC4CC3)cc2c1 (stereo not given) | 4 | – | –
COc1ccccc1C1=NCC2(CN3CCC2CC3)NC(=O)C1 (stereo not given) | 7 | 110 | –
COc1cccc(C2=NCC3(CN4CCC3CC4)NC(=O)C2)c1 (stereo not given) | 12 | 87 | –
COc1cc(O)ccc1/C=C1\CCCN=C1c1cccnc1 | 97 | – | inhibition [6]: 75%
C1=NCC2(CN3CCC2CC3)NC=C1c1ccccc1 (stereo not given) | 6 | – | –
O=C1NCC2(CN3CCC2CC3)NC(=O)C1c1ccccc1 (stereo not given) | 2 | – | –
c1ccc(C2=NC3(CN2)CN2CCC3CC2)cc1 (stereo not given) | 11 | – | –
